From ChEMBL document CHEMBL3124924, “Bifunctional ethyl 2-amino-4-methylthiazole-5-carboxylate derivatives: synthesis and in vitro biological evaluation as antimicrobial and anticancer agents” (2014)
≈ marks a conversion by molar mass, not a printed value. Calls of active or inactive are those of the source. No cut-off for these calls is given here.

Columns and labels:
Candida albicans [1] = assay: Antifungal activity against Candida albicans ATCC 10231 assessed as growth inhibition at 1 mg/mL after 48 hrs by agar-cup diffusion method; assay type: functional; conditions: ATCC 10231, 48 h, read-out: DIZ
Procedure, shortened: (§1)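 Agar-cup diffusion: 1 mL of 6 h broth culture seeded per 100 mL molten sterile agar at 45 °C and poured into plates. 8 mm cups cut, each filled with 0.1 mL of 1 mg/mL test solution. Incubated 37 °C for 24 h, 48 h for C. albicans. DMSO control per organism. Inhibition zone diameter in mm, mean of three measurements.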

Escherichia coli [2] = assay: Antibacterial activity against Escherichia coli ATCC 25922 assessed as growth inhibition after 48 hrs by two-fold serial dilution assay; assay type: functional; conditions: ATCC 25922, 48 h
Procedure, shortened: (§2)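 Twofold serial broth dilution run on compounds giving inhibition zones of 13 mm or more. Organisms pre-grown in suitable broth at 37 °C, 24 h for bacteria and 48 h for fungi. Dilution series 200, 100, 50, 25, 12.5, 6.25. Each 5 mL tube inoculated with 0.1 mL and incubated 37 °C for 48 h. Tubes scored for presence or absence of growth.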

Pseudomonas aeruginosa [3] = assay: Antibacterial activity against Pseudomonas aeruginosa ATCC 27853 assessed as growth inhibition at 1 mg/mL after 24 hrs by agar-cup diffusion method; assay type: functional; conditions: ATCC 27853, 24 h, read-out: DIZ; procedure, shortened: as §1
Candida albicans [4] = assay: Fungicidal activity against Candida albicans ATCC 10231 after 18 hrs; assay type: functional; conditions: ATCC 10231, 18 h
Procedure, shortened: (§3)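 Continuation of the broth-dilution MIC test. A loopful from each tube without visible growth spread on a quarter of a Mueller-Hinton agar plate and incubated 18 h. Lowest concentration giving no growth on subculture taken as the MBC.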

Aspergillus niger = assay: Antifungal activity against Aspergillus niger assessed as growth inhibition at 1 mg/mL after 24 hrs by agar-cup diffusion method; assay type: functional, organism-based; procedure, shortened: as §1
Pseudomonas aeruginosa [5] = assay: Antibacterial activity against Pseudomonas aeruginosa ATCC 27853 assessed as growth inhibition after 48 hrs by two-fold serial dilution assay; assay type: functional; conditions: ATCC 27853, 48 h; procedure, shortened: as §2
Escherichia coli [6] = assay: Bactericidal activity against Escherichia coli ATCC 25922 after 18 hrs; assay type: functional; conditions: ATCC 25922, 18 h; procedure, shortened: as §3
Staphylococcus aureus [7] = assay: Antibacterial activity against Staphylococcus aureus ATCC 6538 assessed as growth inhibition at 1 mg/mL after 24 hrs by agar-cup diffusion method; assay type: functional; conditions: ATCC 6538, 24 h, read-out: DIZ; procedure, shortened: as §1
Bacillus spizizenii [8] = assay: Bactericidal activity against Bacillus subtilis ATCC 6633 after 18 hrs; assay type: functional; conditions: ATCC 6633, 18 h; procedure, shortened: as §3
Bacillus spizizenii [9] = assay: Antibacterial activity against Bacillus subtilis ATCC 6633 assessed as growth inhibition after 48 hrs by two-fold serial dilution assay; assay type: functional; conditions: ATCC 6633, 48 h; procedure, shortened: as §2
Escherichia coli [10] = assay: Antibacterial activity against Escherichia coli ATCC 25922 assessed as growth inhibition at 1 mg/mL after 24 hrs by agar-cup diffusion method; assay type: functional; conditions: ATCC 25922, 24 h, read-out: DIZ; procedure, shortened: as §1
Candida albicans [11] = assay: Antifungal activity against Candida albicans ATCC 10231 assessed as growth inhibition after 48 hrs by two-fold serial dilution assay; assay type: functional; conditions: ATCC 10231, 48 h; procedure, shortened: as §2
Staphylococcus aureus [12] = assay: Antibacterial activity against Staphylococcus aureus ATCC 6538 assessed as growth inhibition after 48 hrs by two-fold serial dilution assay; assay type: functional; conditions: ATCC 6538, 48 h; procedure, shortened: as §2
Staphylococcus aureus [13] = assay: Bactericidal activity against Staphylococcus aureus ATCC 6538 after 18 hrs; assay type: functional; conditions: ATCC 6538, 18 h; procedure, shortened: as §3
Pseudomonas aeruginosa [14] = assay: Bactericidal activity against Pseudomonas aeruginosa ATCC 27853 after 18 hrs; assay type: functional; conditions: ATCC 27853, 18 h; procedure, shortened: as §3
Bacillus spizizenii [15] = assay: Antibacterial activity against Bacillus subtilis ATCC 6633 assessed as growth inhibition at 1 mg/mL after 24 hrs by agar-cup diffusion method; assay type: functional; conditions: ATCC 6633, 24 h, read-out: DIZ; procedure, shortened: as §1

With CCOC(=O)c1sc(NC(=S)Nc2ccc(F)cc2)nc1C the zone of inhibition at 1000 µg/mL (Candida albicans [1]) was > 13 mm, the MIC (Escherichia coli [2]) was 25 µg/mL (≈ 73.7 µM) and the zone of inhibition at 1000 µg/mL (Pseudomonas aeruginosa [3]) was > 13 mm. The MFC (Candida albicans [4]) was 50 µg/mL (≈ 147 µM), the “growth inhibition (GI)” value (Aspergillus niger) was “inactive” and the MIC (Pseudomonas aeruginosa [5]) was 100 µg/mL (≈ 295 µM). For the same molecule, the MBC (Escherichia coli [6]) was 25 µg/mL (≈ 73.7 µM), the zone of inhibition at 1000 µg/mL (Staphylococcus aureus [7]) was > 13 mm and the MBC (Bacillus spizizenii [8]) was 25 µg/mL (≈ 73.7 µM). For the same molecule, the MIC (Bacillus spizizenii [9]) was 25 µg/mL (≈ 73.7 µM), the zone of inhibition at 1000 µg/mL (Escherichia coli [10]) was > 13 mm and the MIC (Candida albicans [11]) was 25 µg/mL (≈ 73.7 µM). It also gave an MIC (Staphylococcus aureus [12]) of 12.5 µg/mL (≈ 36.8 µM), an MBC (Staphylococcus aureus [13]) of 12.5 µg/mL (≈ 36.8 µM) and an MBC (Pseudomonas aeruginosa [14]) of 100 µg/mL (≈ 295 µM). The zone of inhibition at 1000 µg/mL (Bacillus spizizenii [15]) was > 13 mm.
